Source: ChEMBL document CHEMBL1250442, “Inhibiting gene expression at transcription start sites in chromosomal DNA with antigene RNAs” (Nat Chem Biol, 2005)
The source made the active and inactive calls. No cut-off for these calls is given here.

What was measured:
T47D [1] = assay: Inhibition of PR-A gene expression in human T47D cells at 25 nM by syber green assay; assay type: functional
Procedure, shortened: (§1)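 T47D cells plated at 80,000/well without antibiotics two days before Oligofectamine transfection with agRNA duplex (25 or 100 nM final); medium changed at 24 h, harvest day 5 unless stated otherwise. TRIzol total RNA; PR mRNA by real-time PCR with SYBR Green: 50 °C 2 min, 95 °C 10 min, 40 cycles 95 °C 15 s/60 °C 1 min.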

T47D [2] = assay: Inhibition of PR-B gene expression in human T47D cells at 25 nM by syber green assay; assay type: functional; procedure, shortened: as §1
T47D [3] = assay: Inhibition of PR-A gene expression in human T47D cells at 25 nM by syber green assay in presence of 10 nM estradiol; assay type: functional, cell-based
T47D [4] = assay: Inhibition of PR-B gene expression in human T47D cells at 25 nM by syber green assay in presence of 10 nM estradiol; assay type: functional, cell-based
T47D [5] = assay: Inhibition of PR-A mRNA gene expression in human T47D cells at 100 nM by syber green assay; assay type: functional; procedure, shortened: as §1
T47D [6] = assay: Inhibition of PR-B mRNA gene expression in human T47D cells at 100 nM by syber green assay; assay type: functional
Procedure, shortened: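 T47D cells in RPMI-1640 with 10% FBS, NEAA, insulin, 37 °C, 5% CO2. Plated two days before transfection without antibiotics. Oligofectamine-mediated duplex RNA transfection at 100 nM final, medium changed at 24 h, harvest five days post-transfection. Total RNA extracted with TRIzol. hPR mRNA quantified by SYBR Green qPCR: 50 °C 2 min, 95 °C 10 min, then 40 cycles of 95 °C 15 s / 60 °C 1 min.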

Row | SMILES | inhibition at 0.025 µM (T47D [1]) [%] | inhibition at 0.025 µM (T47D [2]) [%] | inhibition (T47D [3]) | inhibition (T47D [4]) | inhibition at 0.1 µM (T47D [5]) [%] | inhibition at 0.1 µM (T47D [6]) [%]
1 | Cc1cn(CC(=O)N(CCNC(=O)CN(CCNC(=O)CN(CCNC(=O)CN(CCNC(=O)CN(CCNC(=O)CN(CCNC(=O)CN(CCNC(=O)CN(CCNC(=O)CN(CCNC(=O)CN(CCNC(=O)CN(CCNC(=O)CN(CCNC(=O)CN(CCNC(=O)CN(CCNC(=O)CN(CCNC(=O)CN(CCNC(=O)CN(CCNC(=O)CN(CCNC(=O)CN(CCNC(=O)CN(CCNC(=O)CN)C(=O)Cn2cnc3c(N)ncnc32)C(=O)Cn2cnc3c(N)ncnc32)C(=O)Cn2cnc3c(N)ncnc32)C(=O)Cn2cnc3c(=O)[nH]c(N)nc32)C(=O)Cn2ccc(N)nc2=O)C(=O)Cn2ccc(=O)[nH]c2=O)C(=O)Cn2cnc3c(=O)[nH]c(N)nc32)C(=O)Cn2ccc(=O)[nH]c2=O)C(=O)Cn2ccc(N)nc2=O)C(=O)Cn2ccc(=O)[nH]c2=O)C(=O)Cn2cnc3c(=O)[nH]c(N)nc32)C(=O)Cn2cnc3c(=O)[nH]c(N)nc32)C(=O)Cn2ccc(N)nc2=O)C(=O)Cn2ccc(N)nc2=O)C(=O)Cn2cnc3c(N)ncnc32)C(=O)Cn2cnc3c(=O)[nH]c(N)nc32)C(=O)Cn2ccc(=O)[nH]c2=O)C(=O)Cn2ccc(N)nc2=O)C(=O)Cn2ccc(N)nc2=O)CC(=O)NCCN(CC(=O)NCC(=O)O)C(=O)Cn2cc(C)c(=O)[nH]c2=O)c(=O)[nH]c1=O | < 20 | < 20 | Active | Active | < 20 | < 20
2 | Cc1cn(CC(=O)N(CCNC(=O)CN(CCNC(=O)CN(CCNC(=O)CN(CCNC(=O)CN(CCNC(=O)CN(CCNC(=O)CN(CCNC(=O)CN(CCNC(=O)CN(CCNC(=O)CN(CCNC(=O)CN(CCNC(=O)CN(CCNC(=O)CN(CCNC(=O)CN(CCNC(=O)CN(CCNC(=O)CN(CCNC(=O)CN(CCNC(=O)CN(CCNC(=O)CN(CCNC(=O)CN(CCNC(=O)CN(CCNC(=O)CN)C(=O)Cn2cnc3c(=O)[nH]c(N)nc32)C(=O)Cn2ccc(=O)[nH]c2=O)C(=O)Cn2ccc(N)nc2=O)C(=O)Cn2ccc(=O)[nH]c2=O)C(=O)Cn2cnc3c(=O)[nH]c(N)nc32)C(=O)Cn2cnc3c(=O)[nH]c(N)nc32)C(=O)Cn2ccc(N)nc2=O)C(=O)Cn2ccc(N)nc2=O)C(=O)Cn2cnc3c(N)ncnc32)C(=O)Cn2cnc3c(=O)[nH]c(N)nc32)C(=O)Cn2ccc(=O)[nH]c2=O)C(=O)Cn2ccc(N)nc2=O)C(=O)Cn2ccc(N)nc2=O)C(=O)Cn2cnc3c(N)ncnc32)C(=O)Cn2ccc(N)nc2=O)C(=O)Cn2cnc3c(N)ncnc32)C(=O)Cn2cnc3c(=O)[nH]c(N)nc32)C(=O)Cn2ccc(N)nc2=O)C(=O)Cn2ccc(=O)[nH]c2=O)C(=O)Cn2cc(C)c(=O)[nH]c2=O)CC(=O)O)c(=O)[nH]c1=O | 67 | 73 | Active | Active | 67 | 88
3 | Cc1cn(CC(=O)N(CCNC(=O)CN(CCNC(=O)CN(CCNC(=O)CN(CCNC(=O)CN(CCNC(=O)CN(CCNC(=O)CN(CCNC(=O)CN(CCNC(=O)CN(CCNC(=O)CN(CCNC(=O)CN(CCNC(=O)CN(CCNC(=O)CN(CCNC(=O)CN(CCNC(=O)CN(CCNC(=O)CN(CCNC(=O)CN(CCNC(=O)CN(CCNC(=O)CN(CCNC(=O)CN(CCNC(=O)CN)C(=O)Cn2cnc3c(=O)[nH]c(N)nc32)C(=O)Cn2ccc(=O)[nH]c2=O)C(=O)Cn2ccc(=O)[nH]c2=O)C(=O)Cn2cnc3c(=O)[nH]c(N)nc32)C(=O)Cn2ccc(=O)[nH]c2=O)C(=O)Cn2ccc(=O)[nH]c2=O)C(=O)Cn2cnc3c(N)ncnc32)C(=O)Cn2cnc3c(=O)[nH]c(N)nc32)C(=O)Cn2cnc3c(N)ncnc32)C(=O)Cn2cnc3c(N)ncnc32)C(=O)Cn2cnc3c(N)ncnc32)C(=O)Cn2cnc3c(=O)[nH]c(N)nc32)C(=O)Cn2ccc(N)nc2=O)C(=O)Cn2ccc(=O)[nH]c2=O)C(=O)Cn2cnc3c(=O)[nH]c(N)nc32)C(=O)Cn2ccc(=O)[nH]c2=O)C(=O)Cn2ccc(N)nc2=O)C(=O)Cn2ccc(=O)[nH]c2=O)C(=O)Cn2cnc3c(=O)[nH]c(N)nc32)CC(=O)NCCN(CC(=O)NCC(=O)O)C(=O)Cn2cc(C)c(=O)[nH]c2=O)c(=O)[nH]c1=O | < 20 | < 20 | Active | Active | < 20 | < 20
4 | Cc1cn([C@@H]2O[C@H](COP(=O)(O)O[C@H]3C[C@H](n4cc(C)c(=O)[nH]c4=O)O[C@@H]3COP(=O)(O)O[C@H]3[C@@H](O)[C@H](n4ccc(N)nc4=O)O[C@@H]3COP(=O)(O)O[C@H]3[C@@H](O)[C@H](n4cnc5c(=O)[nH]c(N)nc54)O[C@@H]3COP(=O)(O)O[C@H]3[C@@H](O)[C@H](n4cnc5c(N)ncnc54)O[C@@H]3COP(=O)(O)O[C@H]3[C@@H](O)[C@H](n4ccc(N)nc4=O)O[C@@H]3COP(=O)(O)O[C@H]3[C@@H](O)[C@H](n4cnc5c(N)ncnc54)O[C@@H]3COP(=O)(O)O[C@H]3[C@@H](O)[C@H](n4ccc(N)nc4=O)O[C@@H]3COP(=O)(O)O[C@H]3[C@@H](O)[C@H](n4ccc(N)nc4=O)O[C@@H]3COP(=O)(O)O[C@H]3[C@@H](O)[C@H](n4ccc(=O)[nH]c4=O)O[C@@H]3COP(=O)(O)O[C@H]3[C@@H](O)[C@H](n4cnc5c(=O)[nH]c(N)nc54)O[C@@H]3COP(=O)(O)OC3[C@@H](O)[C@H](n4cnc5c(N)ncnc54)O[C@@H]3COP(=O)(O)O[C@H]3[C@@H](O)[C@H](n4ccc(N)nc4=O)O[C@@H]3COP(=O)(O)O[C@H]3[C@@H](O)[C@H](n4cnc5c(=O)[nH]c(N)nc54)O[C@@H]3COP(=O)(O)O[C@H]3[C@@H](O)[C@H](n4cnc5c(=O)[nH]c(N)nc54)O[C@@H]3COP(=O)(O)O[C@H]3[C@@H](O)[C@H](n4cnc5c(=O)[nH]c(N)nc54)O[C@@H]3COP(=O)(O)O[C@H]3[C@@H](O)[C@H](n4ccc(=O)[nH]c4=O)O[C@@H]3COP(=O)(O)O[C@H]3[C@@H](O)[C@H](n4ccc(N)nc4=O)O[C@@H]3COP(=O)(O)O[C@H]3[C@@H](O)[C@H](n4ccc(=O)[nH]c4=O)O[C@@H]3COP(=O)(O)O[C@H]3[C@@H](O)[C@H](n4cnc5c(=O)[nH]c(N)nc54)O[C@@H]3COP(=O)(O)O[C@H]3[C@@H](O)[C@H](n4ccc(=O)[nH]c4=O)O[C@@H]3CO)[C@@H](O)[C@H]2O)c(=O)[nH]c1=O (stereo partly specified) | 53 | 75 |  |  | 67 | 91
5 | Cc1cn([C@H]2C[C@H](OP(=O)(O)OC[C@H]3O[C@@H](n4cnc5c(=O)[nH]c(N)nc54)C[C@@H]3OP(=O)(O)OC[C@H]3O[C@@H](n4cc(C)c(=O)[nH]c4=O)C[C@@H]3OP(=O)(O)OC[C@H]3O[C@@H](n4ccc(N)nc4=O)C[C@@H]3OP(=O)(O)OC[C@H]3O[C@@H](n4cc(C)c(=O)[nH]c4=O)C[C@@H]3OP(=O)(O)OC[C@H]3O[C@@H](n4cnc5c(=O)[nH]c(N)nc54)C[C@@H]3OP(=O)(O)OC[C@H]3O[C@@H](n4cnc5c(=O)[nH]c(N)nc54)C[C@@H]3OP(=O)(O)OC[C@H]3O[C@@H](n4ccc(N)nc4=O)C[C@@H]3OP(=O)(O)OC[C@H]3O[C@@H](n4ccc(N)nc4=O)C[C@@H]3OP(=O)(O)OC[C@H]3O[C@@H](n4cnc5c(N)ncnc54)C[C@@H]3OP(=O)(O)OC[C@H]3O[C@@H](n4cnc5c(=O)[nH]c(N)nc54)C[C@@H]3OP(=O)(O)OC[C@H]3O[C@@H](n4cc(C)c(=O)[nH]c4=O)C[C@@H]3OP(=O)(O)OC[C@H]3O[C@@H](n4ccc(N)nc4=O)C[C@@H]3OP(=O)(O)OC[C@H]3O[C@@H](n4ccc(N)nc4=O)C[C@@H]3OP(=O)(O)OC[C@H]3O[C@@H](n4cnc5c(N)ncnc54)C[C@@H]3OP(=O)(O)OC[C@H]3O[C@@H](n4ccc(N)nc4=O)C[C@@H]3OP(=O)(O)OC[C@H]3O[C@@H](n4cnc5c(N)ncnc54)C[C@@H]3OP(=O)(O)OC[C@H]3O[C@@H](n4cnc5c(=O)[nH]c(N)nc54)C[C@@H]3OP(=O)(O)OC[C@H]3O[C@@H](n4ccc(N)nc4=O)C[C@@H]3O)[C@@H](CO)O2)c(=O)[nH]c1=O |  |  |  |  | < 20 | < 20
6 | Cc1cn([C@H]2C[C@H](OP(=O)(O)OC[C@H]3O[C@@H](n4cc(C)c(=O)[nH]c4=O)C[C@@H]3O)[C@@H](COP(=O)(O)O[C@H]3[C@@H](O)[C@H](n4ccc(N)nc4=O)O[C@@H]3COP(=O)(O)O[C@H]3[C@@H](O)[C@H](n4cnc5c(=O)[nH]c(N)nc54)O[C@@H]3COP(=O)(O)O[C@H]3[C@@H](O)[C@H](n4cnc5c(N)ncnc54)O[C@@H]3COP(=O)(O)O[C@H]3[C@@H](O)[C@H](n4cnc5c(=O)[nH]c(N)nc54)O[C@@H]3COP(=O)(O)O[C@H]3[C@@H](O)[C@H](n4cnc5c(N)ncnc54)O[C@@H]3COP(=O)(O)O[C@H]3[C@@H](O)[C@H](n4ccc(N)nc4=O)O[C@@H]3COP(=O)(O)O[C@H]3[C@@H](O)[C@H](n4ccc(N)nc4=O)O[C@@H]3COP(=O)(O)O[C@H]3[C@@H](O)[C@H](n4ccc(=O)[nH]c4=O)O[C@@H]3COP(=O)(O)O[C@H]3[C@@H](O)[C@H](n4cnc5c(=O)[nH]c(N)nc54)O[C@@H]3COP(=O)(O)O[C@H]3[C@@H](O)[C@H](n4cnc5c(N)ncnc54)O[C@@H]3COPO[C@H]3[C@@H](O)[C@H](n4ccc(N)nc4=O)O[C@@H]3COP(=O)(O)O[C@H]3[C@@H](O)[C@H](n4cnc5c(=O)[nH]c(N)nc54)O[C@@H]3COP(=O)(O)O[C@H]3[C@@H](O)[C@H](n4cnc5c(=O)[nH]c(N)nc54)O[C@@H]3COP(=O)(O)O[C@H]3[C@@H](O)[C@H](n4cnc5c(=O)[nH]c(N)nc54)O[C@@H]3COP(=O)(O)O[C@H]3[C@@H](O)[C@H](n4ccc(=O)[nH]c4=O)O[C@@H]3COP(=O)(O)O[C@H]3[C@@H](O)[C@H](n4ccc(N)nc4=O)O[C@@H]3COP(=O)(O)O[C@H]3[C@@H](O)[C@H](n4ccc(=O)[nH]c4=O)O[C@@H]3COP(=O)(O)O[C@H]3[C@@H](O)[C@H](n4ccc(N)nc4=O)O[C@@H]3COP(=O)(O)O[C@H]3[C@@H](O)[C@H](n4ccc(=O)[nH]c4=O)O[C@@H]3CO)O2)c(=O)[nH]c1=O (stereo partly specified) |  |  |  |  | < 20 | < 20
